# Results filed as inconclusive are left out. Calls of active or inactive are those of the source.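 The calls were made as follows: active = in every test run, the fitted curve rises past 10% of the positive control effect within the tested doses; inconclusive = runs disagree, or a flat fit at moderate level, or poor fit; inactive = all runs inactive, including signal going the wrong way.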
# Tested on: not listed separately
# Assay: caspase-3/7 activation in A1-dependent MEFs, dose response, A1 inhibitor project, cell-based, A1-2A-BIM MEF, luminescence, dry powder (AID 504413)
# Settings: MEF A1-2A-BIM cells, caspase-3/7 Glo luminescence; hits give high values
# In short: (§1)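 technique = Caspase-3/7 luminescence from DEVD-luciferin substrate reagent | assay system = A1-2A-BIM-expressing MEF cells | input = 2500 cells per well | incubation = 3 h compound exposure (37 °C), 1 h reagent (RT)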
row,SMILES,max activity
1,O=c1[nH]c2ccccc2c(O)c1[N+](=O)[O-],0.403% (inactive)
2,CCn1c(=O)c(Sc2ccc(C)cc2)c(Sc2ccc(C)cc2)c2ccccc21,3.42% (inactive)
3,COCCn1c(=O)c(Sc2ccc(C)cc2)c(Sc2ccc(C)cc2)c2ccccc21,4.03% (inactive)
4,COc1ccc(N2CCN(c3nc(NCCc4ccc(OC)c(OC)c4)nc(N4CCOCC4)n3)CC2)cc1,-3.19% (inactive)
5,COc1c([N+](=O)[O-])c(=O)n(C)c2ccccc12,-4.02% (inactive)
6,Cc1ccc(Sc2c(Sc3ccc(C)cc3)c3ccccc3n(C)c2=O)cc1,0.915% (inactive)
7,COc1nc2ccccc2c(Cl)c1[N+](=O)[O-],-3.3% (inactive)
8,Cc1ccc(Sc2c(Sc3ccc(C)cc3)c3ccccc3n(Cc3ccccc3)c2=O)cc1,6.71% (inactive)
9,C/C(=N\Nc1nc(N2CCCCC2)nc(N2CCCCC2)n1)c1ccc(F)cc1,0.285% (inactive)
10,Cn1c(=O)c(Sc2ccccn2)c(Sc2ccccn2)c2ccccc21,-0.138% (inactive)
11,COc1ccc(CCNc2nc(N3CCCC3)nc(N3CCCC3)n2)cc1OC,4.48% (inactive)
12,COc1ccc(CCNc2nc(N3CCOCC3)nc(N3CCOCC3)n2)cc1OC,-1.95% (inactive)
13,COc1nc2ccccc2c(Sc2ccc(C)cc2)c1[N+](=O)[O-],-2.09% (inactive)
14,O=C(COc1ccc(Cl)cc1Cl)NNc1nc(N2CCOCC2)nc(N2CCOCC2)n1,-3.81% (inactive)

# Tested on: MEF A1-2A-BIM cells, caspase-3/7 Glo luminescence
# Assay: as above
# Settings: not given
# In short: as §1
row,SMILES,AC10
1,Cn1c(=O)c([N+](=O)[O-])c(Sc2ccccn2)c2ccccc21,3.78 µM
2,Cn1c(=O)c([N+](=O)[O-])c(Cl)c2ccccc21,2.6 µM
3,COCCn1c(=O)c([N+](=O)[O-])c(Cl)c2ccccc21,1.9 µM
4,Cc1ccc(S(=O)(=O)c2c([N+](=O)[O-])c(=O)n(C)c3ccccc23)cc1,7.02 µM
5,Cc1ccc(Sc2c([N+](=O)[O-])c(=O)n(C)c3ccccc23)cc1,7.28 µM

# From PubChem BioAssay AID504413 (Broad Institute, 2011)
